# Calls of active or inactive are those of the source. The rule behind the calls is not given here.
# Key:
# [1] = Distribution coefficient, log D of the compound at pH 7.4; type: physicochemical; details: octanol/water
# Procedure, shortened: (§1)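 Log D values were obtained by calculation, not by experimental partitioning.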
# [2] = Distribution coefficient, log D of the compound at pH 1.5; type: physicochemical; details: octanol/water; procedure, shortened: as §1
# [3] = Solubility of the compound in L929 cell culture medium; type: physicochemical
# Hydroxyapatite [4] = assay: Binding affinity to hydroxyapatite assessed as unadsorbed compound level at 20 mg after 24 hrs using 2.5 mg/ml of hydroxyapatite by NMR analysis relative to control
# Procedure, shortened: (§2)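 Bisphosphonate salt dissolved in bidistilled water, pH adjusted to 7.4, and magnetically stirred at 25 °C for the hydroxyapatite adsorption test.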
# Hydroxyapatite [5] = assay: Binding affinity to hydroxyapatite assessed as unadsorbed compound level at 20 mg after 96 hrs using 10 mg/ml of hydroxyapatite by NMR analysis relative to control; procedure, shortened: as §2
# Hydroxyapatite [6] = assay: Binding affinity to hydroxyapatite assessed as unadsorbed compound level at 20 mg after 48 hrs using 5 mg/ml of hydroxyapatite by NMR analysis relative to control; procedure, shortened: as §2
# Hydroxyapatite [7] = assay: Binding affinity to hydroxyapatite assessed as unadsorbed compound level at 20 mg after 72 hrs using 7.5 mg/ml of hydroxyapatite by NMR analysis relative to control; procedure, shortened: as §2
# Hydroxyapatite [8] = assay: Binding affinity to hydroxyapatite assessed as unadsorbed compound level at 20 mg after 3 hrs using 2.5 mg/ml of hydroxyapatite by NMR analysis relative to control; procedure, shortened: as §2
# L929 [9] = assay: Cytotoxicity against mouse L929 cells assessed as cell viability after 72 hrs by neutral-red uptake assay; type: cell-based; details: l929, 72 h
# Procedure, shortened: (§3)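 L929 mouse fibroblasts in MEM/10% FCS, 0.8 × 10^3 cells/well, adhered 24 h, then exposed to serial dilutions (10^-4 to 10^-10 M; 10^-2 M PBS pH 7.4 stocks) for 72 h. Neutral red 2 h at 37 °C, extracted with ethanol/acetic acid, OD 540 nm, blank-subtracted; ratio to medium-only control. Triplicate wells, 9 experiments.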
# L929 [10] = assay: Cytotoxicity against mouse L929 cells assessed as cell viability at 10^-4 to 10^-5 M after 72 hrs by neutral-red uptake assay relative to neridronate; type: cell-based; details: l929, 72 h; procedure, shortened: as §3
# PBMC [11] = assay: Inhibition of osteoclastogenesis in human osteoclasts obtained from PBMC assessed as formation of TRAPC positive multinucleated cells at 10^-5 M after 7 days; type: functional, cell-based
# Procedure, shortened: (§4)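 Human PBMC from buffy coats (Ficoll), adherent monocytes at 3 × 10^6 cells/cm2 differentiated in DMEM/10% FBS with 25% SH-SY5Y conditioned supernatant, compound (10^-5, 10^-7, 10^-9 M) added with differentiation medium for 7 days. TRACP-positive multinucleated cells counted after fixation and TRACP staining; untreated differentiated cultures = 100%. Duplicates; 4 cultures from two donors.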
# Osteoclast = assay: Induction of apoptosis in human multinucleated osteoclasts obtained from PBMC assessed as formation of apoptotic nuclear bodies at 10^-5 M after 7 days by Hoechst 33258 staining; type: functional, cell-based
# Procedure, shortened: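 PBMC-derived osteoclasts (7 days in SH-SY5Y-conditioned differentiation medium) then exposed to compound (10^-5, 10^-7, 10^-9 M) for a further 7 days. Fixed, stained with phalloidin-TRITC (F-actin rings) and Hoechst 33258; multinucleated cells with apoptotic nuclear bodies counted over whole well at 40×, as % of multinucleated TRACP-positive cells. 4 cultures, two donors.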
# PBMC [12] = assay: Inhibition of osteoclastogenesis in human osteoclasts obtained from PBMC assessed as formation of TRAPC positive multinucleated cells at 10^-5 to 10^-9 M after 7 days; type: functional, cell-based; procedure, shortened: as §4
# Hydroxyapatite [13] = assay: Binding affinity to hydroxyapatite assessed as unadsorbed compound level at 40 mg after 72 hrs using 7.5 mg/ml of hydroxyapatite by NMR analysis relative to control
# Procedure, shortened: (§5)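 Compound (about 40 mg) dissolved in 10 mL bidistilled water, pH adjusted to 7.4, stirred at 25 °C in a capped vial with hydroxyapatite; remaining unadsorbed compound in solution followed over time by NMR signal relative to starting signal.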
# Hydroxyapatite [14] = assay: Binding affinity to hydroxyapatite assessed as unadsorbed compound level at 40 mg after 48 hrs using 5 mg/ml of hydroxyapatite by NMR analysis relative to control; procedure, shortened: as §5
# Hydroxyapatite [15] = assay: Binding affinity to hydroxyapatite assessed as unadsorbed compound level at 40 mg after 24 hrs using 2.5 mg/ml of hydroxyapatite by NMR analysis relative to control; procedure, shortened: as §5
# Hydroxyapatite [16] = assay: Binding affinity to hydroxyapatite assessed as unadsorbed compound level at 40 mg after 3 hrs using 2.5 mg/ml of hydroxyapatite by NMR analysis relative to control; procedure, shortened: as §5
# Hydroxyapatite [17] = assay: Binding affinity to hydroxyapatite assessed as unadsorbed compound level at 40 mg after 96 hrs using 10 mg/ml of hydroxyapatite by NMR analysis relative to control; procedure, shortened: as §5
compound,measurement,setting,value
C[C@H](CCC(O)(P(=O)(O)O)P(=O)(O)O)[C@H]1CC[C@H]2[C@@H]3[C@H](O)C[C@@H]4C[C@H](O)CC[C@]4(C)[C@H]3C[C@H](O)[C@]12C,logD,[1],-4.53
same,logD,[2],-0.76
C[C@H](CCC(O)(P(=O)([O-])O)P(=O)([O-])O)[C@H]1CC[C@H]2[C@@H]3[C@H](O)C[C@@H]4C[C@H](O)CC[C@]4(C)[C@H]3C[C@H](O)[C@]12C.[Na+].[Na+],solubility,[3],Insoluble
O=P(O)(O)C(Cl)(Cl)P(=O)(O)O [CLODRONIC ACID],Activity,Hydroxyapatite [4],100%
same,logD,[1],-5.04
same,Activity,Hydroxyapatite [5],93%
same,logD,[2],-1.32
same,Activity,Hydroxyapatite [6],100%
same,Activity,Hydroxyapatite [7],96%
same,Activity,Hydroxyapatite [8],100%
C[C@H](CCC(O)(P(=O)([O-])O)P(=O)([O-])O)[C@H]1CC[C@H]2[C@@H]3[C@H](O)C[C@@H]4C[C@H](O)CC[C@]4(C)[C@H]3CC[C@]12C.[Na+].[Na+],Activity,L929 [9],Dose-dependent effect
same,Activity,L929 [10],Non-toxic
C[C@H](CCC(=O)O)[C@H]1CC[C@H]2[C@@H]3[C@H](O)C[C@@H]4C[C@H](O)CC[C@]4(C)[C@H]3CC[C@]12C,inhibition,PBMC [11],Active
same,Activity,Osteoclast,Active
NCCCCCC(O)(P(=O)(O)O)P(=O)(O)O [NERIDRONIC ACID],Activity,Hydroxyapatite [4],96%
same,Activity,L929 [9],Dose-dependent effect
same,inhibition,PBMC [12],Active
same,Activity,Hydroxyapatite [5],67%
same,Activity,Hydroxyapatite [6],85%
same,Activity,Hydroxyapatite [7],82%
same,Activity,Hydroxyapatite [8],98%
same,Activity,Osteoclast,Active
C[C@H](CCC(O)(P(=O)(O)O)P(=O)(O)O)[C@H]1CC[C@H]2[C@@H]3[C@H](O)C[C@@H]4C[C@H](O)CC[C@]4(C)[C@H]3CC[C@]12C [listing 1 of 2 here],inhibition,PBMC [12],Active
same,Activity,Hydroxyapatite [13],12%
same,Activity,Hydroxyapatite [14],32%
same,Activity,Hydroxyapatite [15],64%
same,Activity,Hydroxyapatite [16],91%
same,Activity,Hydroxyapatite [17],3%
same,Activity,Osteoclast,Active
C[C@H](CCC(O)(P(=O)(O)O)P(=O)(O)O)[C@H]1CC[C@H]2[C@@H]3[C@@H](O)C[C@@H]4C[C@H](O)CC[C@]4(C)[C@H]3CC[C@]12C,logD,[1]; read-out: logD,-3.34
same,logD,[2],0.44
C[C@H](CCC(O)(P(=O)(O)O)P(=O)(O)O)[C@H]1CC[C@H]2[C@@H]3[C@H](O)C[C@@H]4C[C@H](O)CC[C@]4(C)[C@H]3CC[C@]12C [listing 2 of 2 here],logD,[1]; read-out: logD,-3.34
same,logD,[2],0.44
C[C@H](CCC(O)(P(=O)([O-])O)P(=O)([O-])O)[C@H]1CC[C@H]2[C@@H]3[C@@H](O)C[C@@H]4C[C@H](O)CC[C@]4(C)[C@H]3CC[C@]12C.[Na+].[Na+],solubility,[3],Insoluble
